Assay results as given in ChEMBL document CHEMBL3091274, “SAR-based optimization of 2-(1H-pyrazol-1-yl)-thiazole derivatives as highly potent EP1 receptor antagonists” (Bioorg Med Chem Lett, 2013).
Converted amounts (≈) assume the structure as drawn. Blank lines part the entries; values can stand above or below the compound they belong to.

Experiments:
[1] = target: T1, Prostaglandin E2 receptor EP1 subtype (Homo sapiens, UniProt P34995); experiment: Antagonist activity human EP1 receptor assessed as inhibition of PGE2-induced effect by reporter gene assay
T1 sequence (P34995 whole entry): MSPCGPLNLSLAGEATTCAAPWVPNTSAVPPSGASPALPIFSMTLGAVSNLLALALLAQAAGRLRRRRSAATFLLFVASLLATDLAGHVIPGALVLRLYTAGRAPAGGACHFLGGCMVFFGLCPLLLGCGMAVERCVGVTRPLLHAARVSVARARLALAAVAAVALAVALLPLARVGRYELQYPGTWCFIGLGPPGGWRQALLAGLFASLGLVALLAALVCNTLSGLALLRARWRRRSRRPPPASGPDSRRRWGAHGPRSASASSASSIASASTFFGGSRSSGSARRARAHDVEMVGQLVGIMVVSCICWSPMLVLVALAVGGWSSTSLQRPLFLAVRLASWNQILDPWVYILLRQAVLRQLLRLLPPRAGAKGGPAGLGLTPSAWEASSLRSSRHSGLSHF
In short: (§1)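 Human EP1 receptor-expressing recombinant cells stimulated with PGE2; antagonism read out by reporter-gene assay or by intracellular Ca2+ release; IC50 in nM.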

[2] = Solubility of the compound at pH 6.8; assay type: physicochemical; settings: buffer
In short: (§2)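 Solubility measured in aqueous buffer at pH 1.2 and pH 6.8; reported in […].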

[3] = Solubility of the compound in water; assay type: physicochemical
[4] = Intrinsic clearance in human liver microsomes; assay type: ADME; settings: read-out: CLH
In short: (§3)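 Rat or human hepatic microsomes; test compound at 0.5 µM; CLint calculated from elimination ratio between 0 and 20 min; expressed as ml/min/kg.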

[5] = Intrinsic clearance in rat liver microsomes; assay type: ADME; settings: read-out: CLH; in short: as §3
[6] = target: T1, Prostaglandin E2 receptor EP1 subtype; experiment: Antagonist activity human EP1 receptor assessed as inhibition of PGE2-induced intracellular Ca2+ release by cell-based assay; assay type: functional; in short: as §1
albumin = albumin (Homo sapiens, UniProt P02768); experiment: Binding affinity to albumin in plasma (unknown origin); assay type: ADME; settings: read-out: PPB (converted)
[7] = target: T2, Prostaglandin E2 receptor EP1 subtype (Homo sapiens) (UniProt P34995); experiment: Antagonist activity human EP1 receptor assessed as inhibition of PGE2-induced effect at 1 uM by reporter gene assay relative to control
T2 sequence (whole entry): T1 sequence (P34995 whole entry)

[8] = target: T3, Prostaglandin E2 receptor EP3 subtype (Homo sapiens, UniProt P43115); experiment: Binding affinity to human EP3 receptor
T3 sequence (P43115 whole entry): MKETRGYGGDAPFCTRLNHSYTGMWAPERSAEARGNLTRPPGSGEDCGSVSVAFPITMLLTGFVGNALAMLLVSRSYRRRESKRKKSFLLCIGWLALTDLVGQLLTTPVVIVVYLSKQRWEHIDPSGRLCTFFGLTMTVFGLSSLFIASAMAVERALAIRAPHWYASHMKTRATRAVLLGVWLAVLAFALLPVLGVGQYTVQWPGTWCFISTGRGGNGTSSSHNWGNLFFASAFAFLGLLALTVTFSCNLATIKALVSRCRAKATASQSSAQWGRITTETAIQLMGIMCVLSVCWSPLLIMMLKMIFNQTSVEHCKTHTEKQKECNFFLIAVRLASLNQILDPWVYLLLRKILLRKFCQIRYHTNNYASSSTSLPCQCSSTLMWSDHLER

[9] = target: T1, Prostaglandin E2 receptor EP1 subtype; experiment: Binding affinity to human EP1 receptor
[10] = Oral bioavailability in rat at 10 mg/kg; assay type: ADME, organism-based; settings: in vivo
In short: (§4)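 Rats (n = 3) given single oral dose, 10 mg/kg; plasma Cmax, AUC and bioavailability derived from pharmacokinetic profile.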

[11] = Cmax in rat at 10 mg/kg, po; assay type: ADME, organism-based; design: dose 10 mg/kg, route oral; settings: in vivo; in short: as §4
[12] = AUC (0 to infinity) in rat at 10 mg/kg, po; assay type: ADME, organism-based; design: time infinity, dose 10 mg/kg, route oral; settings: plasma; in short: as §4
[13] = Apparent permeability in MDCK cells; assay type: ADME, cell-based, Canis lupus familiaris; settings: dog
In short: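 Epithelial permeability across Madin–Darby canine kidney cell monolayer, with atenolol as reference.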

[14] = Solubility of the compound at pH 1.2; assay type: physicochemical; settings: buffer; in short: as §2
Thromboxane A2 receptor = target: T4, Thromboxane A2 receptor (Homo sapiens, UniProt P21731); experiment: Inhibition of TP receptor (unknown origin)
T4 sequence (P21731 whole entry): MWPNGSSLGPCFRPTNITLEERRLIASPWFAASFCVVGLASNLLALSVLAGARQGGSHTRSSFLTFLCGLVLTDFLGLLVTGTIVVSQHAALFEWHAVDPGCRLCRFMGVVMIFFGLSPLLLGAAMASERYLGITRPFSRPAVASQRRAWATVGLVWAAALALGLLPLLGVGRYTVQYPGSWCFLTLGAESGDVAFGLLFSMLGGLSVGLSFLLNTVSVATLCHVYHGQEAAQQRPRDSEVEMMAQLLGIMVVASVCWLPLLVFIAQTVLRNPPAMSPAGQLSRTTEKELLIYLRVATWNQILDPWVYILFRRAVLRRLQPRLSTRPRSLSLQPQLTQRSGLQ

[15] = target: Prostaglandin E2 receptor EP4 subtype (Homo sapiens, UniProt P35408); experiment: Binding affinity to human EP4 receptor
Cytochrome P450 1A2 = target: T5, Cytochrome P450 1A2 (Homo sapiens, UniProt P05177); experiment: Inhibition of human CYP1A2; assay type: ADME
T5 sequence (P05177 whole entry): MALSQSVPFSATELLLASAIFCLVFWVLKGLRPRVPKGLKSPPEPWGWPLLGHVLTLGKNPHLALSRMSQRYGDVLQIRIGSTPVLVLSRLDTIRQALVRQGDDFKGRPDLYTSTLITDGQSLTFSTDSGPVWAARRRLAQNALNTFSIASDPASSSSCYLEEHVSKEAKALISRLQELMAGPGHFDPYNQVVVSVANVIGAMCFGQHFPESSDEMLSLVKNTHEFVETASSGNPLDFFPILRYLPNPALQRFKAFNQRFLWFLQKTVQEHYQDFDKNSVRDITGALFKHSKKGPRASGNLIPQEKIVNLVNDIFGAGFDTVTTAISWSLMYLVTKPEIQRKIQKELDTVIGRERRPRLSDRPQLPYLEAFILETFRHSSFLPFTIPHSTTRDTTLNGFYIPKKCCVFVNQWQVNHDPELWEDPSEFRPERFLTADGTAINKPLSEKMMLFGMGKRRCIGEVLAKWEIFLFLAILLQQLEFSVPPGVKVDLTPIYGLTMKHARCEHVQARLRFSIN

Cytochrome P450 3A4 = Cytochrome P450 3A4 (Homo sapiens, UniProt P08684); experiment: Inhibition of human CYP3A4; assay type: ADME
Salmonella typhimurium = experiment: Genotoxicity in Salmonella typhimurium TA98 by Ames test; assay type: toxicity, organism-based; settings: salmonella enterica subsp. enterica serovar typhimurium
In short: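 Bacterial reverse mutation (Ames) test in amino acid-requiring Salmonella typhimurium TA98, detecting point mutations.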

Cytochrome P450 2C19 = Cytochrome P450 2C19 (Homo sapiens, UniProt P33261); experiment: Inhibition of human CYP2C19; assay type: ADME
Cytochrome P450 2D6 = Cytochrome P450 2D6 (Homo sapiens, UniProt P10635); experiment: Inhibition of human CYP2D6; assay type: ADME
[16] = target: Prostaglandin E2 receptor EP2 subtype (Homo sapiens, UniProt P43116); experiment: Binding affinity to human EP2 receptor
Cytochrome P450 2C9 = Cytochrome P450 2C9 (Homo sapiens, UniProt P11712); experiment: Inhibition of human CYP2C9; assay type: ADME
Sequence of Cytochrome P450 2C9 (P11712 whole entry): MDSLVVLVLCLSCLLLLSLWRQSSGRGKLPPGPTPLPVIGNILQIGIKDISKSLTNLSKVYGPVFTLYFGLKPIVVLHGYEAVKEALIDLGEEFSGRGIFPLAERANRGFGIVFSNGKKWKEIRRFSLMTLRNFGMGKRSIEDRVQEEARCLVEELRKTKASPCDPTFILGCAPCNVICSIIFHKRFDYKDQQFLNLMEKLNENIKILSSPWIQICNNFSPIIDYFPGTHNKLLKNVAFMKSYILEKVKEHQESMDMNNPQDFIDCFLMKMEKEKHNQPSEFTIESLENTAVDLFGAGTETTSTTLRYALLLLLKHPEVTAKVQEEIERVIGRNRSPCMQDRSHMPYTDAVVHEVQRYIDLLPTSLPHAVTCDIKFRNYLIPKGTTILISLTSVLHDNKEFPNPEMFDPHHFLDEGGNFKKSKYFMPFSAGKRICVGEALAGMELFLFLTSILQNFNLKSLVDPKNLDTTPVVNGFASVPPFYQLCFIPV

Sequence of albumin (P02768 whole entry): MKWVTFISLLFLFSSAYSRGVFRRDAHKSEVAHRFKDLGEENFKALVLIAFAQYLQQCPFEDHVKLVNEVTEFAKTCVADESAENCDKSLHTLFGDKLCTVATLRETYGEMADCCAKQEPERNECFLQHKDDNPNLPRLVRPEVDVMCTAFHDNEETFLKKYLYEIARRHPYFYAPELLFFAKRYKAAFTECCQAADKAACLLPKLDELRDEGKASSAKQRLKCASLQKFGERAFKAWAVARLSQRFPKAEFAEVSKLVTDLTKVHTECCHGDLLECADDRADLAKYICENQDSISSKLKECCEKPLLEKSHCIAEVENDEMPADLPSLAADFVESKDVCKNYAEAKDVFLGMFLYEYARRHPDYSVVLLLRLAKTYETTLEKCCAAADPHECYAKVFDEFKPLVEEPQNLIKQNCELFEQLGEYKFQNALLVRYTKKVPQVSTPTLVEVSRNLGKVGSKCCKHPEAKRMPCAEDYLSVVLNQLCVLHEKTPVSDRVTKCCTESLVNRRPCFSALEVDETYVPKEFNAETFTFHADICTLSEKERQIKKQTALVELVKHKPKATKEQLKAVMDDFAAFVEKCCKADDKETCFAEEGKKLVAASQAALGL
Sequence of Prostaglandin E2 receptor EP2 subtype (P43116 whole entry): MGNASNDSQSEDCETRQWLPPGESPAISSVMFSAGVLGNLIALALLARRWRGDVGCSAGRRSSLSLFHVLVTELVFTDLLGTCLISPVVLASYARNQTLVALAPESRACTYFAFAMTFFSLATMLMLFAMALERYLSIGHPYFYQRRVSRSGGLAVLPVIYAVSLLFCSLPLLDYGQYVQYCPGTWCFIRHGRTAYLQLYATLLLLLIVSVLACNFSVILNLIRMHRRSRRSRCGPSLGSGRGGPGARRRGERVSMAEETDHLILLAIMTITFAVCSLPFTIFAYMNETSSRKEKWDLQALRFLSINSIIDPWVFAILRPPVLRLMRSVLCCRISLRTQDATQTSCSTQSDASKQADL
Sequence of Cytochrome P450 2D6 (P10635 whole entry): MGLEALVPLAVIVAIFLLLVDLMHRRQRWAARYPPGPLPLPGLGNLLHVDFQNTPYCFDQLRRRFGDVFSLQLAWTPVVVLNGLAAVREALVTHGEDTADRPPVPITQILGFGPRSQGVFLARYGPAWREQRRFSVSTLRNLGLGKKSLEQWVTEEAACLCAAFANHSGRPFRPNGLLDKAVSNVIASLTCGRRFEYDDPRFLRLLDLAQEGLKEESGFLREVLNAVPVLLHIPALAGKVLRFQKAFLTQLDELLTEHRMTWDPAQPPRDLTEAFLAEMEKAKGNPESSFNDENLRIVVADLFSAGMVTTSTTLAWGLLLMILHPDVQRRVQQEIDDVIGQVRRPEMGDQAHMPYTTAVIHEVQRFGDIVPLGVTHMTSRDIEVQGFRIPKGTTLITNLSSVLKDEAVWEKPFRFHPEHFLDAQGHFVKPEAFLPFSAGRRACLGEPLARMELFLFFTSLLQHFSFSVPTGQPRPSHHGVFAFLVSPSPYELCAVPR
Sequence of Cytochrome P450 2C19 (P33261 whole entry): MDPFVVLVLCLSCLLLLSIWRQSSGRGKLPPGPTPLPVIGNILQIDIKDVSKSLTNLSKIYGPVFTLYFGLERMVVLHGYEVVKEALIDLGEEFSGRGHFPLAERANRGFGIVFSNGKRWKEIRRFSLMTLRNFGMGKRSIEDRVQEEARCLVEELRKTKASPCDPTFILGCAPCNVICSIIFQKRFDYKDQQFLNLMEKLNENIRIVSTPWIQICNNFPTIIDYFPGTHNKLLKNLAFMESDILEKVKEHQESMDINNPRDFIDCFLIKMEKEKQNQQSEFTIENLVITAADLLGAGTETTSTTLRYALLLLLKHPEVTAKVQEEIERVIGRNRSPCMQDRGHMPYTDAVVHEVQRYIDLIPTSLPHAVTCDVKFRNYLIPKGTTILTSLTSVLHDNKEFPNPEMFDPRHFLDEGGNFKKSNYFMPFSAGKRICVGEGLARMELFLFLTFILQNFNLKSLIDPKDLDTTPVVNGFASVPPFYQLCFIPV
Sequence of Cytochrome P450 3A4 (P08684 whole entry): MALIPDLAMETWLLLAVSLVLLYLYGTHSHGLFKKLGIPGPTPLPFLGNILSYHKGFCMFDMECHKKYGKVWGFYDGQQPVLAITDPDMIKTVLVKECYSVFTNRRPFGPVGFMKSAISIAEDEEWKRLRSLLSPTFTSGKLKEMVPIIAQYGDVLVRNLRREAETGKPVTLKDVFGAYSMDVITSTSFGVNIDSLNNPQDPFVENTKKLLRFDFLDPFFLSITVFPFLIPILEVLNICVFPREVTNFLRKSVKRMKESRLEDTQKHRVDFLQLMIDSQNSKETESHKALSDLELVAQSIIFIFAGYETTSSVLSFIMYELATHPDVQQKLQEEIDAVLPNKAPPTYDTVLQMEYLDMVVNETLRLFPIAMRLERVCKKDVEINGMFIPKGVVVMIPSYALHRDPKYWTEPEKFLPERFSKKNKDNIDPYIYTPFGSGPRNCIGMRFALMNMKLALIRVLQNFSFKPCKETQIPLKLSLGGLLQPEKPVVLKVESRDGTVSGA
Sequence of Prostaglandin E2 receptor EP4 subtype (P35408 whole entry): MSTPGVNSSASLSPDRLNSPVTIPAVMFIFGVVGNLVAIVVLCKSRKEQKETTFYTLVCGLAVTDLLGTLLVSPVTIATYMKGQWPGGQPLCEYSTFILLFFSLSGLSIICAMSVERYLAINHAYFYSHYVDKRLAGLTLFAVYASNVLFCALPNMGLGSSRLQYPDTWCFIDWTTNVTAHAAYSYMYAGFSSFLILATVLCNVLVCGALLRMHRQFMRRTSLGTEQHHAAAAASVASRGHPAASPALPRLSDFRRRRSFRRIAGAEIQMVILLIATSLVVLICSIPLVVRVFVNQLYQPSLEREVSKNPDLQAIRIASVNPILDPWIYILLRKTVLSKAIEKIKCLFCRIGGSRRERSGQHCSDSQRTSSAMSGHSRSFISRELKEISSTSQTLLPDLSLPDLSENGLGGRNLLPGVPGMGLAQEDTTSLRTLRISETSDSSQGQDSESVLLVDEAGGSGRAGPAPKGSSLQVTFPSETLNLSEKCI

- IC50 [1]: 2 nM
- solubility [2]: 10 µg/mL (≈ 26.8 µM)
- solubility [3]: 20 µg/mL (≈ 53.6 µM)
- CLint scaled [4]: 149 mL/min/kg
- CLint scaled [5]: 236 mL/min/kg
- IC50 [6]: 20 nM
- fraction unbound (albumin): 0.0012
SMILES: O=C(O)c1csc(-n2nc3c(c2-c2ccccc2)CCc2ccccc2-3)n1

- IC50 [1]: 100 nM
SMILES: Cc1c(-c2ccccc2)nn(-c2nc(C(=O)O)cs2)c1-c1ccc(F)cc1

- IC50 [1]: 330 nM
SMILES: Cc1sc(-n2nc(-c3ccccc3)c(C)c2-c2ccccc2)nc1C(=O)O

- IC50 [1]: 0.9 nM
- solubility [2]: 57 µg/mL (≈ 159 µM)
- solubility [3]: 4 µg/mL (≈ 11.1 µM)
- CLint scaled [4]: 425 mL/min/kg
- CLint scaled [5]: 927 mL/min/kg
- IC50 [6]: 40 nM
- fraction unbound (albumin): 0.0032
SMILES: O=C(O)c1csc(-n2nc(-c3ccccc3)c3c2-c2ccccc2C3)n1

- IC50 [1]: 60 nM
SMILES: O=C(O)c1csc(-n2nc(-c3ccccc3)c(Cl)c2-c2ccccc2)n1

- inhibition [7]: 24%
SMILES: Cc1c(-c2ccccc2)nn(-c2nc(C(=O)O)cs2)c1-c1cncnc1

- inhibition [7]: 24%
SMILES: Cc1c(-c2ccccc2)nn(-c2ccc(C(=O)O)o2)c1-c1ccccc1

- inhibition [7]: 10%
SMILES: Cc1c(-c2ccccc2)nn(-c2nc(C(=O)O)cs2)c1-c1ccc(N)cc1

- IC50 [1]: 30 nM
SMILES: O=C(O)c1csc(-n2nc(-c3ccccc3)c(F)c2-c2ccccc2)n1

- inhibition [7]: 33%
SMILES: Cc1c(-c2ccccc2)nn(-c2nc(C(=O)O)co2)c1-c1ccccc1

- IC50 [1]: 20 nM
- Ki [8]: > 5000 nM
- Ki [9]: 8 nM
- solubility [2]: 1010 µg/mL (≈ 2790 µM)
- bioavailability [10]: 26%
- solubility [3]: 865 µg/mL (≈ 2390 µM)
- Cmax [11]: 6.33 µM
- CLint scaled [4]: 19 mL/min/kg
- AUC(0-inf) [12]: 17.4 µM·h
- CLint scaled [5]: 29 mL/min/kg
- Papp [13]: 12.2 ×10⁻⁶ cm/s
- solubility [14]: 867 µg/mL (≈ 2390 µM)
- IC50 (Thromboxane A2 receptor): 200 nM
- IC50 [6]: 60 nM
- Ki [15]: > 2700 nM
- IC50 (Cytochrome P450 1A2): 7100 nM
- IC50 (Cytochrome P450 3A4): > 10000 nM
- IC50 (Cytochrome P450 2C19): 6140 nM
- IC50 (Cytochrome P450 2D6): > 10000 nM
- fraction unbound (albumin): 0.01
- Ki [16]: > 8700 nM
- IC50 (Cytochrome P450 2C9): 5620 nM
SMILES: Nc1c(-c2ccccc2)nn(-c2nc(C(=O)O)cs2)c1-c1ccccc1
- Activity (Salmonella typhimurium): Non-toxic

- IC50 [1]: 120 nM
SMILES: Cc1c(-c2ccccc2)nn(-c2nc(C(=O)O)cs2)c1-c1cccs1

- IC50 [1]: > 100 nM
SMILES: O=C(O)c1csc(-n2nc(-c3ccccc3)c3c2-c2ccccc2CC3)n1

- inhibition [7]: 48%
SMILES: Cc1c(-c2ccccc2)nn(-c2cccc(C(=O)O)n2)c1-c1ccccc1

- IC50 [1]: 20 nM
SMILES: O=C(O)c1csc(-n2nc(-c3ccccc3)c3oc4ccccc4c32)n1

- IC50 [1]: 500 nM
SMILES: Cc1c(-c2ccccc2)nn(-c2nc(/C=C/C(=O)O)cs2)c1-c1ccccc1

- inhibition [7]: 26%
SMILES: Cc1c(-c2ccccc2)nn(-c2cncc(C(=O)O)c2)c1-c1ccccc1

- inhibition [7]: 18%
SMILES: COc1c(-c2ccccc2)nn(-c2nc(C(=O)O)cs2)c1-c1ccccc1

- solubility [2]: 401 µg/mL (≈ 1110 µM)
- solubility [3]: 129 µg/mL (≈ 357 µM)
- CLint scaled [4]: 35 mL/min/kg
- CLint scaled [5]: 15 mL/min/kg
- Papp [13]: 51.6 ×10⁻⁶ cm/s
- IC50 (Cytochrome P450 1A2): 7930 nM
- IC50 (Cytochrome P450 3A4): > 10000 nM
- IC50 (Cytochrome P450 2C19): 4710 nM
- IC50 (Cytochrome P450 2D6): > 10000 nM
- fraction unbound (albumin): 0.0029
- Ki [16]: > 8700 nM
- IC50 (Cytochrome P450 2C9): > 10000 nM
SMILES: Cc1c(-c2ccccc2)nn(-c2nc(C(=O)O)cs2)c1-c1ccccc1
- Activity (Salmonella typhimurium): Non-toxic

- inhibition [7]: 34%
SMILES: Cc1c(-c2ccccc2)nn(-c2nc(C(=O)O)cs2)c1-c1cccnc1

- IC50 [1]: 150 nM
SMILES: O=C(O)c1csc(-n2nc(-c3ccccc3)c(C(F)(F)F)c2-c2ccccc2)n1

- IC50 [1]: 50 nM
SMILES: Cc1c(-c2ccccc2)nn(-c2nc(C(=O)O)cs2)c1-c1cccc(F)c1

- IC50 [1]: 20 nM
SMILES: O=C(O)c1csc(-n2nc(-c3ccccc3)c(Br)c2-c2ccccc2)n1

- IC50 [1]: 1000 nM
SMILES: Cc1c(-c2ccccc2)nn(-c2ccc(C(=O)O)s2)c1-c1ccccc1

- inhibition [7]: 8%
SMILES: Cc1c(-c2ccccc2)nn(-c2nc(C(=O)O)cs2)c1-c1cnn(C)c1

- IC50 [1]: 80 nM
SMILES: Cc1c(-c2ccccc2)nn(-c2nc(C(=O)O)cs2)c1-c1ccsc1

- inhibition [7]: -4%
SMILES: CCc1c(-c2ccccc2)nn(-c2nc(C(=O)O)cs2)c1-c1ccccc1

- IC50 [1]: 60 nM
SMILES: O=C(O)c1csc(-n2nc(-c3ccccc3)c(O)c2-c2ccccc2)n1

- IC50 [1]: 130 nM
SMILES: O=C(O)c1csc(-n2nc(-c3ccccc3)c(I)c2-c2ccccc2)n1
